Test results published in the M2OR odorant receptor database.

Tests used:
Conditions in all cases: stereoisomer not certain
OR10G2 (Homo sapiens) = molecular target: T1, OR10G2 (Homo sapiens) (UniProt Q8NGC3)
T1 sequence (whole entry): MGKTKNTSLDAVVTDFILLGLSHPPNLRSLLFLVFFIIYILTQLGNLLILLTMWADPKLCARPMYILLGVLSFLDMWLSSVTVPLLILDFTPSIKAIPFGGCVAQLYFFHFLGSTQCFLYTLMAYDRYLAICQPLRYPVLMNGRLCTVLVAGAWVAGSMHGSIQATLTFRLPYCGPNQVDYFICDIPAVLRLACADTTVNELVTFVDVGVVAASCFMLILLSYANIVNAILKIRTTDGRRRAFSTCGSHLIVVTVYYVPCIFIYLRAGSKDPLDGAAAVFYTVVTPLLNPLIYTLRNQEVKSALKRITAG
Method in brief: (§1)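 Each receptor–molecule pair is labelled responsive or non-responsive (inactive) according to whether the original authors judged the measured signal statistically different from baseline. The data were taken from the main text and supplementary material of published papers and checked for typos and inconsistencies. Assay methods differed by source, with transient luciferase assays in mammalian cell lines being common.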

OR10G3 (Homo sapiens) = molecular target: T2, OR10G3 (Homo sapiens) (UniProt Q8NGC4)
T2 sequence (whole entry): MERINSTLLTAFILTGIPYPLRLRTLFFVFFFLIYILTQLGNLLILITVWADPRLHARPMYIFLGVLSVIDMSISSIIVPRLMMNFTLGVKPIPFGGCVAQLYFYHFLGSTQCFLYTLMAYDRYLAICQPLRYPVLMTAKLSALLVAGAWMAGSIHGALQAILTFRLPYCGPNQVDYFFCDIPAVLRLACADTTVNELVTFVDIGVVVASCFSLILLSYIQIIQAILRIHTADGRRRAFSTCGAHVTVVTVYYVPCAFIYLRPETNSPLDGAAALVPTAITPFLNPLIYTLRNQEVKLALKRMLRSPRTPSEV
Method in brief: as §1

OR10G4 (Homo sapiens) = molecular target: T3, OR10G4 (Homo sapiens) (UniProt Q8NGN3)
T3 sequence (whole entry): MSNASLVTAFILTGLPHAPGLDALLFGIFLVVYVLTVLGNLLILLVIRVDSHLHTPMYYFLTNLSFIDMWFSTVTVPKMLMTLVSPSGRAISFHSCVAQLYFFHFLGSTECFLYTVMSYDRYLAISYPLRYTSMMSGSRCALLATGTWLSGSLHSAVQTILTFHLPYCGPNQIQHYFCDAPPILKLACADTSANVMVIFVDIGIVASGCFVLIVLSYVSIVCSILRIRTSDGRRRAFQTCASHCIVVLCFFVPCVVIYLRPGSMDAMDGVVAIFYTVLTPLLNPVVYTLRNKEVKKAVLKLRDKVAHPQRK
Method in brief: as §1

OR10G6 (Homo sapiens) = molecular target: T4, OR10G6 (Homo sapiens) (UniProt Q8NH81)
T4 sequence (whole entry): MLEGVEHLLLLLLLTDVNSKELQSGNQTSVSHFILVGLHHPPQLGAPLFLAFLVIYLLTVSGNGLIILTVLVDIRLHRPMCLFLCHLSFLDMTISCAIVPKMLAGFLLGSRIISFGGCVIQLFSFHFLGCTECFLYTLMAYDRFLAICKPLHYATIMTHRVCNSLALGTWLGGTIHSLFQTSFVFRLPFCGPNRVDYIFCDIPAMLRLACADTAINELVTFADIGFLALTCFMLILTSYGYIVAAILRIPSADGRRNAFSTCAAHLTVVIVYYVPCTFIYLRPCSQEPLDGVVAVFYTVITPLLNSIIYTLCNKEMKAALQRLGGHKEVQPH
Method in brief: as §1

OR10G7 (Homo sapiens) = molecular target: T5, OR10G7 (Homo sapiens) (UniProt Q8NGN6)
T5 sequence (whole entry): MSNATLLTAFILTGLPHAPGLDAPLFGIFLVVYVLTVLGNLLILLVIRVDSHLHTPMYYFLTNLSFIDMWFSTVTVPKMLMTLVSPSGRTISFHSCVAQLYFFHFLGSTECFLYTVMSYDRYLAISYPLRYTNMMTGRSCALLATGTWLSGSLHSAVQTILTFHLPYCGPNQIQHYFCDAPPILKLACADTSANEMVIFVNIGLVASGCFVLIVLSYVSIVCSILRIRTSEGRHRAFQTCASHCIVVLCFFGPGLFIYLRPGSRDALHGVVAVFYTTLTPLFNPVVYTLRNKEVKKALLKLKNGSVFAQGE
Method in brief: as §1

OR10G8 (Homo sapiens) = molecular target: T6, OR10G8 (Homo sapiens) (UniProt Q8NGN5)
T6 sequence (whole entry): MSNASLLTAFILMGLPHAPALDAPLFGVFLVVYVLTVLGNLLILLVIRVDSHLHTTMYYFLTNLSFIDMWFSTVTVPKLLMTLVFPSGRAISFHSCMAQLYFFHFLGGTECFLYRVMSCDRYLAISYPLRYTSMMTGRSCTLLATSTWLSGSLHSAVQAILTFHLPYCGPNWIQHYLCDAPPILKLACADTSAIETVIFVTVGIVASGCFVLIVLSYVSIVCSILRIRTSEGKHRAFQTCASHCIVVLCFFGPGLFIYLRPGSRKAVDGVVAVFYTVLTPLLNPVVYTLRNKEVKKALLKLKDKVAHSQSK
Method in brief: as §1

OR10G9 (Homo sapiens) = molecular target: T7, OR10G9 (Homo sapiens) (UniProt Q8NGN4)
T7 sequence (whole entry): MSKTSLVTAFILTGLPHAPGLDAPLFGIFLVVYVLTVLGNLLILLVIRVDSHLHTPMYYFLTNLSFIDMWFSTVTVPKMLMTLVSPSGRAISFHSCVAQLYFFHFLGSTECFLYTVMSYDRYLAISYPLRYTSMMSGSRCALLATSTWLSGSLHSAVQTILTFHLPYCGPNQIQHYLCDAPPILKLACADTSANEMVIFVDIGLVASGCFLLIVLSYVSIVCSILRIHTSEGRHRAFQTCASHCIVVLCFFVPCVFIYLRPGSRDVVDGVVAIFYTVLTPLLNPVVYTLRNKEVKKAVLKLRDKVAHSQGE
Method in brief: as §1

OR10H1 (Homo sapiens) = molecular target: T8, OR10H1 (Homo sapiens) (UniProt Q9Y4A9)
T8 sequence (whole entry): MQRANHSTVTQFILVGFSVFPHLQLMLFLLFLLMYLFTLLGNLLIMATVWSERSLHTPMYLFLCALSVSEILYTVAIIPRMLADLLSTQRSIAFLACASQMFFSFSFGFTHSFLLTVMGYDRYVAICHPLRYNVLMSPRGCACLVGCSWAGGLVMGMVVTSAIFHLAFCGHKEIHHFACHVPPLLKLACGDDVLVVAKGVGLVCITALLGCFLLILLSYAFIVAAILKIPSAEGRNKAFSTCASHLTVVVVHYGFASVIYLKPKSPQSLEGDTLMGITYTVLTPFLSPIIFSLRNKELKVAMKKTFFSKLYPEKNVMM
Method in brief: as §1

OR10H2 (Homo sapiens) = molecular target: T9, OR10H2 (Homo sapiens) (UniProt O60403)
T9 sequence (whole entry): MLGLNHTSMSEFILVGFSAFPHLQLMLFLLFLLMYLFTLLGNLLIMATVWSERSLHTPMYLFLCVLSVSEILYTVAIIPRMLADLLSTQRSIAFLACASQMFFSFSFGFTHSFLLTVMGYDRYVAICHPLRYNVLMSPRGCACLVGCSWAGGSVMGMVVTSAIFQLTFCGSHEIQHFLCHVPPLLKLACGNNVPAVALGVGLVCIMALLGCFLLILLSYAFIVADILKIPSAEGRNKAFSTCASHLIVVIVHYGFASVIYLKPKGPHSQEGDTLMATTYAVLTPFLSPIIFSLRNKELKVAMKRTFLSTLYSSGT
Method in brief: as §1

Measured: odorant receptor agonist call;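 further: active if original authors judged signal statistically different from baseline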

CCCCCC(=O)C(C)C(C)=O (centres undefined)
inactive: all assays above
